{
  "source": "ChEMBL document CHEMBL1145402",
  "about": "“Discovery of potent and muscle selective androgen receptor modulators through scaffold modifications” (J Med Chem, 2007)",
  "key": {"Androgen receptor [1]": {"target": "T1, Androgen receptor (Homo sapiens, UniProt P10275)", "T1 sequence (P10275 whole entry)": "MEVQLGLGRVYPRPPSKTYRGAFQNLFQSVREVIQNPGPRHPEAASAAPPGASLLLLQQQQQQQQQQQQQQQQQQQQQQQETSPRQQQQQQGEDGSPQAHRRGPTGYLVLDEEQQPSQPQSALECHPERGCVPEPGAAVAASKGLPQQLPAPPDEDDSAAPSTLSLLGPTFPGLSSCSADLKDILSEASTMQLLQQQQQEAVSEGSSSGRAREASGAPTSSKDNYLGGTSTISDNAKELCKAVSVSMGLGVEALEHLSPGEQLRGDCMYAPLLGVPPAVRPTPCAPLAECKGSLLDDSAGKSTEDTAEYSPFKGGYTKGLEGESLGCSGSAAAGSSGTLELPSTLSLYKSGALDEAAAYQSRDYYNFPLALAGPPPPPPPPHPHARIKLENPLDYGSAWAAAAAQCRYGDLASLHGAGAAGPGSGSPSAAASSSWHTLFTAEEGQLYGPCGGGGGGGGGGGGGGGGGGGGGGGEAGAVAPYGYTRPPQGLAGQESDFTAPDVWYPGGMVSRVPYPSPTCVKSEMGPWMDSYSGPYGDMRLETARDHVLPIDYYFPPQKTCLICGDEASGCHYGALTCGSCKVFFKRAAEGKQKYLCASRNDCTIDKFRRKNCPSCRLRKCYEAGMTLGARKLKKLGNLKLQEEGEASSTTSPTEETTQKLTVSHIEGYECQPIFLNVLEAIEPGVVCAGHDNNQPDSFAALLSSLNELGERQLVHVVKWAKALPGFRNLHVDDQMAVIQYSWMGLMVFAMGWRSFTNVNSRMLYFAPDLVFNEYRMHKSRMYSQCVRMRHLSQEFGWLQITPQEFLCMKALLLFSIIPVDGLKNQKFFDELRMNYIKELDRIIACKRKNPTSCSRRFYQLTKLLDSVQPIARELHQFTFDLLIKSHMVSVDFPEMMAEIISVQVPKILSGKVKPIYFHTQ", "assay": "Agonist activity at androgen receptor expressed in C2C12 mouse cells by luciferase reporter transactivation assay", "assay_type": "functional, cell-based"}, "Androgen receptor [2]": {"target": "T1, Androgen receptor", "assay": "Displacement of [3H]DHT from androgen receptor expressed in MDA-MB-453 cells", "assay_type": "cell-based"}, "Rattus norvegicus [3]": {"tested_on": "Rattus norvegicus", "assay": "Stimulation of levator ani muscle weight in Sprague-Dawley rat at 1 mg/kg, po after 14 days", "assay_type": "functional", "summary_of_the_method": "(§1)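 Mature male rats were castrated two weeks before treatment. Compound was given […] once daily for two weeks, then levator ani muscle and ventral prostate were weighed. Weights are expressed as percent of a sham-operated, vehicle-treated intact control group, ±SEM.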"}, "Rattus norvegicus [4]": {"tested_on": "Rattus norvegicus", "assay": "Stimulation of ventral prostate tissue weight in Sprague-Dawley rat at 1 mg/kg, po after 14 days", "assay_type": "functional, Prostate gland", "summary_of_the_method": "as §1"}, "Rattus norvegicus [5]": {"tested_on": "Rattus norvegicus", "assay": "Stimulation of levator ani muscle weight in Sprague-Dawley rat at 0.3 mg/kg, sc after 14 days", "assay_type": "functional", "conditions": "route subcutaneous", "summary_of_the_method": "(§2)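 Mature male rats were castrated two weeks before dosing. Testosterone propionate was given subcutaneously for two weeks, then levator ani muscle and ventral prostate were weighed. Weights are expressed as percent of a sham-operated, vehicle-treated intact control group, ±SEM.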"}, "Rattus norvegicus [6]": {"tested_on": "Rattus norvegicus", "assay": "Stimulation of ventral prostate tissue weight in Sprague-Dawley rat at 0.3 mg/kg, sc after 14 days", "assay_type": "functional, Prostate gland", "conditions": "route subcutaneous", "summary_of_the_method": "as §2"}},
  "data": [
    {"molecule": "CC[C@@H]1[C@@H]2[C@@H](O)CCN2C(=O)N1c1ccc(C#N)c(Cl)c1C", "values": [
      {"measurement": "EC50", "setting": "Androgen receptor [1]", "result": 7.1, "unit": "nM"},
      {"measurement": "Ki", "setting": "Androgen receptor [2]", "result": 1.6, "unit": "nM"}
    ]},
    {"molecule": "Cc1c(N2C(=O)N3CC[C@H](O)[C@H]3[C@@H]2C(F)(F)F)ccc(C#N)c1Cl", "values": [
      {"measurement": "EC50", "setting": "Androgen receptor [1]", "result": 2.5, "unit": "nM"},
      {"measurement": "Ki", "setting": "Androgen receptor [2]", "result": 0.9, "unit": "nM"}
    ]},
    {"molecule": "Cc1c(N2C[C@@H]3[C@H](O)CC[C@@H]3C2=O)ccc(C#N)c1Cl", "values": [
      {"measurement": "EC50", "setting": "Androgen receptor [1]", "result": 20, "unit": "nM"},
      {"measurement": "Activity", "setting": "Rattus norvegicus [3]", "result": 45, "unit": "%"},
      {"measurement": "Activity", "setting": "Rattus norvegicus [4]", "result": 6, "unit": "%"}
    ]},
    {"molecule": "Cc1c(N2C(=O)N3CC[C@H](O)[C@H]3[C@H]2C(F)(F)F)ccc(C#N)c1Cl", "values": [
      {"measurement": "EC50", "setting": "Androgen receptor [1]", "result": 48, "unit": "nM"},
      {"measurement": "Ki", "setting": "Androgen receptor [2]", "result": 1.9, "unit": "nM"}
    ]},
    {"molecule": "CC[C@@H]1[C@@H]2[C@H](O)CCN2C(=O)N1c1ccc(C#N)c(Cl)c1C", "values": [
      {"measurement": "EC50", "setting": "Androgen receptor [1]", "result": 7.4, "unit": "nM"},
      {"measurement": "Ki", "setting": "Androgen receptor [2]", "result": 2.3, "unit": "nM"}
    ]},
    {"molecule": "Cc1c(N2C(=O)N3CC[C@@H](O)[C@H]3[C@H]2C(C)C)ccc(C#N)c1Cl", "values": [
      {"measurement": "EC50", "setting": "Androgen receptor [1]", "result": 108, "unit": "nM"},
      {"measurement": "Ki", "setting": "Androgen receptor [2]", "result": 23, "unit": "nM"}
    ]},
    {"molecule": "CC1=C(c2ccc(C#N)c(Cl)c2C)C(=O)N2CC[C@H](O)[C@@H]12", "values": [
      {"measurement": "EC50", "setting": "Androgen receptor [1]", "result": 2, "unit": "nM"}
    ]},
    {"molecule": "CCC(=O)O[C@H]1CC[C@H]2[C@@H]3CCC4=CC(=O)CC[C@]4(C)[C@H]3CC[C@]12C", "note": "[TESTOSTERONE PROPIONATE]", "values": [
      {"measurement": "Activity", "setting": "Rattus norvegicus [5]", "result": 70, "unit": "%"},
      {"measurement": "Activity", "setting": "Rattus norvegicus [6]", "result": 68, "unit": "%"}
    ]}
  ]
}
